Measured values: article PMC8056739 (British Journal of Clinical Pharmacology, 2020)
Values joined by “and” are separate entries in the source; they are usually repeats but may differ in a detail not shown here. Equal entries are not always repeated.

Columns and labels:
[1] = Population PK model of peficitinib in RA patients; format: in vivo, human
Procedure, shortened: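 RA patients' plasma levels measured by validated LC–MS/MS (LLOQ 0.25 ng/mL) from trough and post-dose samples. BLQ values, samples >48 h after dosing (or <19 h in RAJ1), and outliers (>mean+3×SD of log trough per arm) were excluded. NONMEM, FOCE with interaction, healthy-volunteer model as prior (NWPRI penalty). 2-compartment model, exponential IIV, proportional residual. Stepwise covariate selection, power function centred on mean. 1000 bootstrap runs.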

[2] = cited from earlier work
[3] = Prior population PK model of peficitinib in healthy volunteers; format: in vivo; details: human, plasma, oral, 150 mg
Procedure, shortened: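 Healthy-volunteer plasma levels from five clinical pharmacology studies, excluding renal/hepatic-impairment subjects. Validated LC–MS/MS (LLOQ 0.25 ng/mL), BLQ values unused. NONMEM, FOCE with interaction. 2-compartment model, five absorption schemes compared, exponential IIV, proportional residual. Covariates tested on CL: age, weight, MDRD eGFR, liver enzymes, bilirubin. Selection stepwise (forward .01, backward .001). Assessed by goodness-of-fit plots and visual predictive check.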

[4] = RA patient model, 1000 bootstrap runs
[5] = RA patient model, √(exp(ω^2)-1) × 100

ALAG, absorption lag time (estimate) ([1]; RA patient model): 0.132 h
D, duration of zero-order absorption (estimate) ([1]; RA patient model): 1.37 h
Ka, first-order absorption rate constant (estimate) ([1]; RA patient model): 5.83 L/h
Vc, apparent distribution volume of the central compartment (estimate) ([1]; RA patient model): 280 L
Vp, apparent distribution volume of the peripheral compartment (estimate) ([1]; RA patient model): 122 L
CL, apparent total systemic clearance (estimate) ([1]; RA patient model, population estimate, oral): 91.7 L/h
ALAG, bootstrap median [1, 4]: 0.132 h
D, bootstrap median [1, 4]: 1.36 h
Ka, bootstrap median [1, 4]: 5.82 L/h
Q, bootstrap median [1, 4]: 10.2 L/h
Vc, bootstrap median [1, 4]: 279 L
Vp, bootstrap median [1, 4]: 122 L
Covariate eGFR on CL (exponent of power function, estimate) ([1]; RA patient model, eGFR centred at 91.5 mL/min/1.73m^2): 0.213
Covariate LYM (lymphocyte count) on CL (exponent of power function, estimate) ([1]; RA patient model, lymphocyte count centred at 1550 10^6/L): −0.104
Interindividual variability of CL [1, 5]: 25.7%
Interindividual variability of Vc [1, 5]: 39.2%
clearance ([1]; human, plasma, oral): 1530 mL/min
Model predicted mean change in CL from population mean CL ([1]; patients with observed maximum eGFR of 188 mL/min/1.73m^2): 16.7%
Model predicted mean change in CL from population mean CL ([1]; patients with observed maximum lymphocyte count of 4600 10^6/L): −10.7%
Model predicted mean change in CL from population mean CL ([1]; patients with observed minimum eGFR of 36.4 mL/min/1.73m^2): −17.8%
Model predicted mean change in CL from population mean CL ([1]; patients with observed minimum lymphocyte count of 500 10^6/L): 12.3%
clearance [3]: 1390 mL/min
Structure (SMILES): NC(=O)c1cnc2[nH]ccc2c1N[C@@H]1[C@@H]2CC3C[C@H]1C[C@@](O)(C3)C2 [peficitinib]
Exposure in healthy Japanese compared with Caucasian [2]: greater
Mean exposure in subjects with moderate hepatic impairment [2]: increases
Mean AUCinf ([2]; healthy subjects, single dose 450 mg): 4660 ng·h/mL
Tolerability ([2]; healthy subjects, single dose up to 450 mg): tolerability was shown
Dose proportionality of exposure ([2]; healthy volunteers, single doses 3–300 mg): dose‐proportional exposure
Increase of AUCinf by food intake ([2]; healthy volunteers): 27% and 36% and 27–36%
Mean terminal half-life (t1/2) ([2]; healthy volunteers): 2.8 to 12.9 h
Time to maximum observed concentration (Tmax) ([2]; healthy volunteers): 1.0 to 1.8 h
Urinary excretion of peficitinib, share of the oral dose ([2]; healthy volunteers): 9–15%
Exposure in subjects with versus without renal impairment ([2]; single, oral 150 mg dose): comparable
